This is an account of results in ChEMBL document CHEMBL1126944, “Benzoquinazoline inhibitors of thymidylate synthase: enzyme inhibitory activity and cytotoxicity of some sulfonamidobenzoylglutamate and related derivatives” (J Med Chem, 1993).

As a reminder, the Inhibition is the percentage by which the read-out fell short of the control. A high value points to strong suppression. One may read the Ki as the dissociation constant of the complex between target and ligand, obtained from inhibition or displacement. In general, Km refers to the concentration of substrate that gives half-maximal velocity.

The test system of data set [1] is MOLT-4. Put plainly: Inhibition constant against the transport of [3H]- methotrexate (MTX) by MOLT-4 T-cell. The class given is functional, Homo sapiens. In a few lines:
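Uptake of [3H]methotrexate, a substrate of the reduced folate carrier, into MOLT-4 T-cell leukemia cells measured with and without compound. Inhibition constant derived against this transport.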

Data set [2] addresses T1, Thymidylate synthase (Homo sapiens, UniProt P04818). Put plainly: Inhibition of purified human thymidylate synthase (TS) isolated from an Escherichia coli harboring a plasmid with thy A gene cloned from SV40 transformed human fibroblast cells. The class given is cell-free. The procedure, abridged:
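Purified recombinant human TS, expressed in E. coli from a thyA gene cloned from SV40-transformed human fibroblasts. Inhibition was measured by a modified tritium-release assay. Ki was estimated by treating compounds as tight-binding noncompetitive inhibitors.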

Data set [3] has as its system SW480. Put plainly: Cell culture cytotoxicity of SW480 colon adenocarcinoma cells. Type of data set: functional, Homo sapiens. The procedure, abridged: (§1)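 SW480 or MOLT-4 cells grown in folic acid-free RPMI 1640 supplemented with 10 nM (6R,S)-5-formyltetrahydrofolic acid and 10% charcoal-dialyzed FBS. Continuous 72 h drug exposure, growth read by MTT tetrazolium dye reduction. Reported as the concentration halving growth rate.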

Data set [4] in a line: Velocity compared to a control 50 uM aminopterin run on each test. Type of data set: ADME. In a few lines: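 Substrate activity toward partially purified hog liver folylpolyglutamate synthetase. Velocity expressed as percent of a 50 µM aminopterin control included in every run.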
In data set [5] the test system is MCF7. The experiment in a line: Cell culture cytotoxicity of MCF-7 breast adenocarcinoma cells. Type of data set: functional, Homo sapiens. The procedure, abridged:
(§2)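 MCF-7 cells kept in folic acid-free RPMI 1640 with 10 nM (6R,S)-5-formyltetrahydrofolic acid as sole folate plus 10% charcoal-dialyzed FBS. MTT dye-reduction assay after continuous drug exposure for 96 h. Value is the concentration giving 50% reduction in growth rate.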

Data set [6] has as its target T1, Thymidylate synthase. Put plainly: Inhibitory activity against thymidylate synthase (TS). The following applies: read-out: I50.
Data set [7] relates to SW480. The experiment in a line: Cell culture cytotoxicity of SW480 colon adenocarcinoma cells. The class given is functional, Homo sapiens. The procedure, abridged: as §1
The test system of data set [8] is MOLT-4. Put plainly: Cell culture cytotoxicity of MOLT-4 T-cell leukemia cells. Type of data set: functional, Homo sapiens. The procedure, abridged: as §1
Data set [9] in a line: Ratio of relative velocity to that of the Michaelis constant.
The target of data set [10] is T1, Thymidylate synthase. Put plainly: Inhibition of purified human thymidylate synthase isolated from an Escherichia coli harboring thy A gene cloned from SV40 transformed human fibroblast cells. The class given is cell-free.
For data set [11], the target named is MOLT-4.
The species named for another data set is Sus scrofa. The following applies: Liver.
Data set [12] has as its system MCF7. Put plainly: Cell culture cytotoxicity (CCCT) of MCF-7 breast adenocarcinoma cells. The class given is functional, Homo sapiens. In a few lines: as §2

The structures appear in SMILES notation.

T1 sequence (P04818 whole entry): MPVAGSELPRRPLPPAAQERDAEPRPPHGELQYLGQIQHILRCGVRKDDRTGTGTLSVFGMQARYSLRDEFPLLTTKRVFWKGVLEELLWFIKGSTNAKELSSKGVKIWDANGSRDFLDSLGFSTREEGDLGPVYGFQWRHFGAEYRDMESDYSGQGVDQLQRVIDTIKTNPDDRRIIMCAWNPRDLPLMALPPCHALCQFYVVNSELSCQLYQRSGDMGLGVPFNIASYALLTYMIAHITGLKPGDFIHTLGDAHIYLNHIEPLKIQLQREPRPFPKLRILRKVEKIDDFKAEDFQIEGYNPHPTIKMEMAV

On to `Nc1nc(O)c2c(ccc3ccc(NS(=O)(=O)c4ccc(C(=O)N[C@@H](CCC(=O)O)C(=O)O)cc4)cc32)n1`, for which the Inhibition with MOLT-4 [1] was found to be 42%. At Thymidylate synthase [2], this compound came in with a Ki of 100 nM. In the data set on SW480 [3], this compound registered a CCCT of more than 100 µM.
In data set [4], `Nc1nc(O)c2c(n1)CCc1cc(S(=O)(=O)Nc3ccc(C(=O)N[C@@H](CCC(=O)O)C(=O)O)cc3)ccc1-2` registered a Vm rel of 102%. The compound further had a CCCT with MCF7 [5] of 25 µM.
As for `C#CCN(Cc1ccc2nc(C)[nH]c(=O)c2c1)c1ccc(C(=O)N[C@@H](CCC(=O)O)C(=O)O)cc1`, the IC50 on Thymidylate synthase [6] amounted to […].
In the case of `C#CCN(c1ccc(C(=O)N[C@@H](CCC(=O)O)C(=O)O)cc1)S(=O)(=O)c1ccc2c(c1)CCc1nc(N)nc(O)c1-2`, the CCCT in the data set on SW480 [7], in the data set on MCF7 [5] and with MOLT-4 [8] was more than 50 µM throughout.
Turning to `Nc1nc(O)c2c(n1)CCc1ccccc1-2`, the CCCT in the data set on MCF7 [5] is more than 100 µM.
On to `Nc1nc(O)c2c(n1)CCc1cc(Br)c(S(=O)(=O)Nc3ccc(C(=O)N[C@@H](CCC(=O)O)C(=O)O)cc3)cc1-2`, for which the CCCT with SW480 [7] and with MCF7 [5] was more than 100 µM throughout. This compound showed a Vm rel in data set [4] of 28.9%.
Regarding `Nc1nc(O)c2c(ccc3cc(S(=O)(=O)Nc4ccc(C(=O)N[C@@H](CCC(=O)O)C(=O)O)cc4)c(Br)cc32)n1`, the Inhibition with MOLT-4 [1] was 45%. This compound returned a Ki at Thymidylate synthase [2] of 16400 nM. Moreover, the CCCT with MCF7 [5] and in the data set with SW480 [3] was more than 50 µM in each case.
In the case of `Cc1nc(O)c2c(n1)CCc1ccc(S(=O)(=O)N(C)c3ccc(C(=O)N[C@@H](CCC(=O)O)C(=O)O)cc3)cc1-2`, the CCCT with SW480 [7] and in the data set with MCF7 [5] was more than 50 µM throughout.
With `Nc1nc(O)c2c(n1)CCc1ccc(S(=O)(=O)Nc3ccc(C(=O)N[C@@H](CCC(=O)O)C(=O)O)cc3)cc1-2`, the CCCT is 7.9 µM with SW480 [7], 0.65 µM with MCF7 [5] and 2.4 µM in the data set on MOLT-4 [8]. This compound displayed a Vm rel in data set [4] of 115%.
As for `Cc1nc2ccc3ccc(S(=O)(=O)Nc4ccc(C(=O)N[C@@H](CCC(=O)O)C(=O)O)cc4)cc3c2c(=O)[nH]1`, the V/K in [9] is on record as 59.6. On Thymidylate synthase [10], the affinity corresponds to a Ki of 5.5 nM. The compound also returned a Vm rel in [4] of 185%.
`Cc1nc(O)c2c(ccc3ccc(S(=O)(=O)Nc4ccc(C(=O)N[C@@H](CCC(=O)O)C(=O)O)cc4)cc32)n1`: at MOLT-4 [11], the affinity, expressed as Ki, was 4900 nM. In addition, the CCCT in the data set with SW480 [7] was found to be 2.4 µM; in the data set with MCF7 [5], 0.07 µM; in the data set on MOLT-4 [8] it was 0.12 µM. For the same compound, the Km in the data set listed under Sus scrofa amounted to 3.11 µM.
With `Cc1nc(O)c2c(n1)CCc1ccccc1-2`, the CCCT in the data set on MCF7 [5] is more than 100 µM.
With `Cc1nc(O)c2c(n1)CCc1ccc(S(=O)(=O)Nc3ccc(C(=O)N[C@@H](CCC(=O)O)C(=O)O)cc3)cc1-2`, the figures for the CCCT with SW480 [7], with MCF7 [5] and in the data set with MOLT-4 [8] were 4.1 µM, 0.65 µM and 0.2 µM, respectively. The compound also came in with a Vm rel in [4] of 109%.
Take `Cc1nc(O)c2c(ccc3ccccc32)n1`: the CCCT in the data set on MCF7 [5] was more than 100 µM.
Compound `Nc1nc(O)c2c(ccc3ccc(Br)cc32)n1` came in with a Ki on Thymidylate synthase [2] of 20 nM. This compound returned a CCCT with MCF7 [12] of 10 µM.
`Cc1nc(O)c2c(ccc3c(S(=O)(=O)Nc4ccc(C(=O)N[C@@H](CCC(=O)O)C(=O)O)cc4)cccc32)n1`: the CCCT was more than 100 µM in the data set on SW480 [7] and 50 µM with MCF7 [5]. In addition, the Vel rem in data set [4] is 55.2%.
